ChEMBL document CHEMBL2311388, “Carbamoyl pyridone HIV-1 integrase inhibitors. 2. Bi- and tricyclic derivatives result in superior antiviral and pharmacokinetic profiles” (J Med Chem, 2013)

Experiments:
[1] = system: Human immunodeficiency virus 1; assay: Antiviral activity against wild type HIV1 3B infected in human MT4 cells assessed as cell viability by MTT assay; format: functional, organism-based; settings: Human immunodeficiency virus 1, 3B
Summary of the method: (§1)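 HIV-1 replication in MT-4 cells read by MTT. Values are mean ± s.d. of three independent experiments. The protein-adjusted value is derived from the MT-4/MTT IC50 and the shift seen with human serum albumin. Detailed conditions are those of the earlier paper in the series.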

[2] = system: Human immunodeficiency virus 1; assay: Antiviral activity against wild type HIV1 3B infected in human MT4 cells assessed as cell viability by MTT assay in presence of human serum albumin; format: functional, organism-based; settings: Human immunodeficiency virus 1, 3B; summary of the method: as §1
[3] = Cytotoxicity against human MT4 cells assessed as growth inhibition after 4 days by MTT assay; format: cell-based
Summary of the method: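 MT-4 cells; values given as mean ± s.d. of three independent experiments.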

[4] = system: Human immunodeficiency virus 1; assay: Selectivity ratio of IC50 for RAL-resistant HIV1 harboring integrase Q148K mutant to IC50 for wild type HIV1 3B; format: functional
[5] = system: Human immunodeficiency virus 1; assay: Selectivity ratio of IC50 for wild type HIV1 3B infected in human MT4 cells in presence of human serum albumin to IC50 for wild type HIV1 3B infected in human MT4 cells; format: functional
[6] = system: Human immunodeficiency virus 1; assay: Selectivity ratio of IC50 for RAL-resistant HIV1 harboring integrase Y143R mutant to IC50 for wild type HIV1 3B; format: functional
[7] = Oral bioavailability in rat at 5 mg/kg; format: ADME, organism-based; settings: in vivo
[8] = Ratio of plasma concentration in rat after 24 hrs to IC50 for wild type HIV1 3B infected in human MT4 cells in presence of human serum albumin; format: ADME, cell-based; settings: mt4, 24 h
[9] = (§2) Volume of distribution at steady state in rat at 1 mg/kg, iv and 5 mg/kg, po; format: ADME, organism-based; settings: in vivo, read-out: Vdss
[10] = system: Human immunodeficiency virus 1; assay: Selectivity ratio of IC50 for RAL-resistant HIV1 harboring integrase N155H mutant to IC50 for wild type HIV1 3B; format: functional
[11] = Total clearance in rat at 1 mg/kg, iv and 5 mg/kg, po; format: ADME, organism-based; settings: in vivo
[12] = Half life in rat at 1 mg/kg, iv and 5 mg/kg, po; format: ADME, organism-based; settings: in vivo
[13] = system: Rattus norvegicus; assay: as §2; format: ADME, organism-based; settings: in vivo

Structure (SMILES) | IC50 [1] | IC50 [2] | CC50 at 96 h [3] | Ratio IC50 [4] | Ratio IC50 [5] | Ratio IC50 [6] | bioavailability [7] | Ratio [8] | Vd [9] | Ratio IC50 [10] | clearance [11] | half-life [12] | Vdss [13]
O=C(NCc1ccc(F)cc1)c1cn2c(c(O)c1=O)C(=O)N(C1CCCCC1)CC2 | 6.5 nM | 29 nM | > 240000 nM | >250 | 4.4 |  |  |  |  |  |  |  | 
CC(C)OCCn1ccn2cc(C(=O)NCc3ccc(F)cc3)c(=O)c(O)c2c1=O | 4.3 nM | 19 nM | 49000 nM | 39 | 4.4 |  |  |  |  |  |  |  | 
CC(C)CN1CCCCN2C(=O)c3c(O)c(=O)c(C(=O)NCc4ccc(F)cc4)cn3CC12 (racemic) | 5.4 nM | 91.8 nM | 13000 nM | 3.2 | 17 |  |  |  |  |  |  |  | 
O=C(NCc1ccc(F)cc1)c1cn2c(c(O)c1=O)C(=O)N1CCCN(Cc3nccs3)C1C2 (racemic) | 3.3 nM | 12.9 nM | 2800 nM | 4.2 | 3.9 |  |  |  |  |  |  |  | 
CS(=O)(=O)N1CCCN2C(=O)c3c(O)c(=O)c(C(=O)NCc4ccc(F)cc4)cn3CC21 (racemic) | 43 nM | 120 nM | > 220000 nM |  | 2.8 |  |  |  |  |  |  |  | 
COCCN1CCn2cc(C(=O)NCc3ccc(F)cc3)c(=O)c(O)c2C1=O | 5.9 nM | 18 nM | 52000 nM | 18 | 3.1 | 1.5 | 41% | 27 | 0.12 L/kg | 1.5 | 0.51 mL/min/kg | 3.4 h | 
CN1CCCCN2C(=O)c3c(O)c(=O)c(C(=O)NCc4ccc(F)cc4)cn3CC12 (racemic) | 6.4 nM | 31.4 nM | > 200000 nM | 4.2 | 4.9 |  |  |  |  |  |  |  | 
CN(C)C(=O)CN1CCn2cc(C(=O)NCc3ccc(F)cc3)c(=O)c(O)c2C1=O | 26 nM | 62 nM | > 200000 nM |  | 2.4 |  |  |  |  |  |  |  | 
O=C(NCc1ccc(F)cc1)c1cn2ccn(C3CCCCC3)c(=O)c2c(O)c1=O | 12 nM | 156 nM | > 200000 nM | >250 | 13 |  |  |  |  |  |  |  | 
O=C(NCc1ccc(F)cc1)c1cn2ccn(CCN3CCOCC3)c(=O)c2c(O)c1=O | 6.6 nM | 20 nM | 36000 nM | >250 | 3 |  |  |  |  |  |  |  | 
O=C(NCc1ccc(F)cc1)c1cn2c(c(O)c1=O)C(=O)N1CCCOC1C2 (racemic) | 3.4 nM | 26.9 nM | 18000 nM | 2.8 | 7.9 | 1.6 |  | 685 | 0.13 L/kg | 1.6 | 0.1 mL/min/kg | 17 h | 
O=C(NCc1ccc(F)cc1)c1cn2c(c(O)c1=O)C(=O)N(CCN1CCOCC1)CC2 | 21 nM | 34 nM | 160000 nM |  | 1.6 |  |  |  |  |  |  |  | 
COCCN1CCCN2C(=O)c3c(O)c(=O)c(C(=O)NCc4ccc(F)cc4)cn3CC12 (racemic) | 5.2 nM | 20.3 nM | 9800 nM | 5.7 | 3.9 |  |  |  |  |  |  |  | 
O=C(NCc1ccc(F)cc1)c1cn2ccn(CCOc3ccccc3)c(=O)c2c(O)c1=O | 4.4 nM | 48 nM | 2400 nM | >250 | 11 |  |  |  |  |  |  |  | 
COC(=O)c1[nH]cc(C(=O)NCc2ccc(F)cc2)c(=O)c1O |  |  |  | 200 | 12 | 1.5 |  | 3.4 | 0.2 L/kg | 21 |  | 4.7 h | 
O=C(NCc1ccc(F)cc1)c1cn2c(c(O)c1=O)C(=O)N1CCCCOC1C2 (racemic) | 2.9 nM | 22 nM | 26000 nM | 2.2 | 7.6 |  |  |  |  |  |  |  | 
COCCN1C(=O)c2c(O)c(=O)c(C(=O)NCc3ccc(F)cc3)cn2CC1O (configuration not stated) | 3.8 nM | 14.1 nM | 83000 nM | 2.1 | 3.7 | 1.5 | 14% | 117 | 0.14 L/kg | 1.5 | 0.24 mL/min/kg | 7.6 h | 
CC(=O)N1CCCN2C(=O)c3c(O)c(=O)c(C(=O)NCc4ccc(F)cc4)cn3CC12 (racemic) | 29 nM | 58 nM | > 200000 nM |  | 2 |  |  |  |  |  |  |  | 
O=C(NCc1ccc(F)cc1)c1cn2c(c(O)c1=O)C(=O)N(CCOc1ccccc1)CC2 | 6.8 nM | 65 nM | 10000 nM | 17 | 9.5 |  |  |  |  |  |  |  | 
CC(C)OCCN1CCn2cc(C(=O)NCc3ccc(F)cc3)c(=O)c(O)c2C1=O | 4.2 nM | 13 nM | 30000 nM | 9.9 | 3.1 |  |  |  |  |  |  |  | 
CC(C)N1CCN2C(=O)c3c(O)c(=O)c(C(=O)NCc4ccc(F)cc4)cn3CC21 (racemic) | 2.3 nM | 7.8 nM | 8000 nM | 39 | 3.4 |  |  |  |  |  |  |  | 
O=C(NCc1ccc(F)cc1)c1cn2c(c(O)c1=O)C(=O)N1CCOC1C2 (racemic) | 2.7 nM | 140 nM | 72000 nM | 19 | 52 |  |  |  |  |  |  |  | 
COc1cc2c(cc1Cc1cccc(Cl)c1F)c(=O)c(C(=O)O)cn2[C@H](CO)C(C)C [ELVITEGRAVIR] |  |  |  | >1700 |  | 1.8 |  |  |  | 25 |  |  | 
COCCn1ccn2cc(C(=O)NCc3ccc(F)cc3)c(=O)c(O)c2c1=O | 1.6 nM | 27 nM | > 200000 nM | 35 | 17 | 1.6 | 40% | 2600 |  | 3.7 | 0.02 mL/min/kg | 11 h | 0.015 L/kg
CN(C)C(=O)Cn1ccn2cc(C(=O)NCc3ccc(F)cc3)c(=O)c(O)c2c1=O | 35 nM | 144 nM | > 200000 nM |  | 4.1 |  |  |  |  |  |  |  | 
CN1CCCN2C(=O)c3c(O)c(=O)c(C(=O)NCc4ccc(F)cc4)cn3CC12 (racemic) | 3.8 nM | 16.3 nM | 20000 nM | 4.7 | 4.3 |  |  |  |  |  |  |  | 
CC(C)N1CCCN2C(=O)c3c(O)c(=O)c(C(=O)NCc4ccc(F)cc4)cn3CC21 (racemic) | 7.5 nM | 32.3 nM | 7200 nM | 9.1 | 4.3 |  |  |  |  |  |  |  | 
